Source: ChEMBL document CHEMBL1153536, “5-lipoxygenase-activating protein inhibitors: development of 3-[3-tert-butylsulfanyl-1-[4-(6-methoxy-pyridin-3-yl)-benzyl]-5-(pyridin-2-ylmethoxy)-1H-indol-2-yl]-2,2-dimethyl-propionic acid (AM103)” (J Med Chem, 2009)

Experiments:
Cytochrome P450 3A4 [1] = target: T1, Cytochrome P450 3A4 (Homo sapiens, UniProt P08684); assay: Inhibition of CYP3A4 assessed as inhibition rate
Blood = assay: Inhibition of calcium ionophore A-23187-stimulated LTB4 production in human whole blood by ELISA; assay type: functional, tissue-based
Summary of the method: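 Heparinized human whole blood preincubated 15 min at 37 °C with compound in DMSO. Stimulated 30 min at 37 °C with A23187 (2 μL of 1.5 mM into 150 μL). Plasma LTB4 measured by ELISA at 1:100 dilution; IC50 by nonlinear regression. A single value is one assay averaging two donors.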

[2] = Inhibition of calcium ionophore A-23187-stimulated LTB4 production in human leukocytes by ELISA; assay type: functional, cell-based; conditions: Leukocyte
Summary of the method: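 Dextran-sedimented, hypotonically lysed human leukocytes at 1.25 × 10^5 cells/mL, preincubated 5 min at 37 °C with compound in DMSO. Stimulated 5 min at 37 °C with A23187 (5 μL of 0.5 mM into 250 μL). Supernatant LTB4 measured by ELISA at 1:4 dilution; IC50 by nonlinear regression of % inhibition vs log concentration.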

Cytochrome P450 2D6 = Cytochrome P450 2D6 (Homo sapiens, UniProt P10635); assay: Inhibition of CYP2D6; assay type: ADME
Cytochrome P450 2C9 = Cytochrome P450 2C9 (Homo sapiens, UniProt P11712); assay: Inhibition of CYP2C9; assay type: ADME
[3] = target: T2, Arachidonate 5-lipoxygenase-activating protein (Homo sapiens, UniProt P20292); assay: Displacement of [3H]3-[5-(pyrid-2-ylmethoxy)-3-tert-butylthio-1-benzyl-indol-2-yl]-2,2-dimethylpropionic acid from FLAP in human polymorphonuclear cell membrane
T2 sequence (P20292 whole entry): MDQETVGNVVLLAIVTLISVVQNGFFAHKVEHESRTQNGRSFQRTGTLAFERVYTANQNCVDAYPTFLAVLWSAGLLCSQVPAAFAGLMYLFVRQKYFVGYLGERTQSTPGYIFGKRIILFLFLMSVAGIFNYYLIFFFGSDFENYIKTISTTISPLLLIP

CYP3A4 = CYP3A4 (Homo sapiens, UniProt P08684); assay: Inhibition of CYP3A4 at 10 uM; assay type: ADME
[4] = Volume of distribution at steady state in Sprague-Dawley rat at 2 mg/kg, iv and 10 mg/kg, po; assay type: ADME, organism-based; conditions: in vivo, read-out: Vdss
Summary of the method: (§1)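 Male rats fasted overnight, 2 or 3 per route. Dosing was 2 mg/kg i.v. as a jugular bolus in PEG400/ethanol/water (40/10/50) and 10 mg/kg p.o. by gavage in 0.5% methylcellulose. Jugular cannula blood was sampled up to 24 h (8-9 samples). Plasma was acetonitrile-precipitated with buspirone internal standard and quantified by LC-MS/MS, positive ESI MRM, calibration […], LLOQ 1-5 ng/mL.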

Cytochrome P450 3A4 [5] = target: T1, Cytochrome P450 3A4; assay: Inhibition of CYP3A4; assay type: ADME
[6] = Clearance in Sprague-Dawley rat at 2 mg/kg, iv and 10 mg/kg, po; assay type: ADME, organism-based; conditions: in vivo; summary of the method: as §1
[7] = Bioavailability in Sprague-Dawley rat at 2 mg/kg, iv and 10 mg/kg, po; assay type: ADME, organism-based; conditions: Sprague-Dawley, in vivo; summary of the method: as §1
[8] = Half life in Sprague-Dawley rat at 2 mg/kg, iv after 6 to 24 hrs; assay type: ADME, organism-based; parameters: dose 2 mg/kg, route intravenous; conditions: in vivo; summary of the method: as §1
[9] = AUC in Sprague-Dawley rat at 10 mg/kg, po; assay type: ADME, organism-based; parameters: dose 10 mg/kg, route oral; conditions: plasma; summary of the method: as §1
[10] = Cmax in Sprague-Dawley rat after 10 mg/kg oral dose; assay type: ADME, organism-based; parameters: dose 10 mg/kg, route oral; conditions: in vivo; summary of the method: as §1
P2Y purinoceptor 12 = P2Y purinoceptor 12 (Homo sapiens, UniProt Q9H244); assay: Agonist activity at human P2Y12 receptor; assay type: functional
[11] = Half life in Sprague-Dawley rat at 2 mg/kg, iv; assay type: ADME, organism-based; parameters: dose 2 mg/kg, route intravenous; conditions: in vivo; summary of the method: as §1
[12] = target: Prostaglandin G/H synthase 1 (Homo sapiens, UniProt P23219); assay: Inhibition of COX1 in human whole blood; assay type: tissue-based
Sequence of Prostaglandin G/H synthase 1 (P23219 whole entry): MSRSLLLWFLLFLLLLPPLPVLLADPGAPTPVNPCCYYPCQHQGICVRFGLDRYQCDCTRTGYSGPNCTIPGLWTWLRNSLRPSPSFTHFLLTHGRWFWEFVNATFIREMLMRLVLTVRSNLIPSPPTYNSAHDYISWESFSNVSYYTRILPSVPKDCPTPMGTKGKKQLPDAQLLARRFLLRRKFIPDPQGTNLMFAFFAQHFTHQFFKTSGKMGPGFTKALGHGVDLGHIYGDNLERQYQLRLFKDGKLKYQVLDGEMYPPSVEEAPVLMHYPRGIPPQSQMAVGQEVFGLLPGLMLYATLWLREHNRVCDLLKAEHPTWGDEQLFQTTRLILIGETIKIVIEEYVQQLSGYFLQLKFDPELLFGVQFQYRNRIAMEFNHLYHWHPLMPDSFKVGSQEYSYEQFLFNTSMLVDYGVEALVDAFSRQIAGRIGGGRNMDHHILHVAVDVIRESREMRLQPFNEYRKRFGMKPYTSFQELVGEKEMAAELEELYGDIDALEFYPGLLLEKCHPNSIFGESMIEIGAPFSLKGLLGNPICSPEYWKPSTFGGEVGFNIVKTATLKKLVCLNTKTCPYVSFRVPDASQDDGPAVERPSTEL

Sequence of Cytochrome P450 2C9 (P11712 whole entry): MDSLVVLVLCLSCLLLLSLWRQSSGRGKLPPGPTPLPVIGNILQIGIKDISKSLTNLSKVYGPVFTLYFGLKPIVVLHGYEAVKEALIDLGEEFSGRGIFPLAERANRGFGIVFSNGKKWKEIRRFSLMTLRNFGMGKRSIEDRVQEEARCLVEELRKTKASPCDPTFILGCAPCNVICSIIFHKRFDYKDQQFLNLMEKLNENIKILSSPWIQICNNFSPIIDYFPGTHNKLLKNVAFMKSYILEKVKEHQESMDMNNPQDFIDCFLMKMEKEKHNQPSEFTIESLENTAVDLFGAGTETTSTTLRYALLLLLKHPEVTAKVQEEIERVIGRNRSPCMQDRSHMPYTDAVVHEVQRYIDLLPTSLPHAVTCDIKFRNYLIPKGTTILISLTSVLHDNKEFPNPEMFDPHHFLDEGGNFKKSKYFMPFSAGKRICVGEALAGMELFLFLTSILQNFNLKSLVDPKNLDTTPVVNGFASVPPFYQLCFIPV
T1 sequence (P08684 whole entry): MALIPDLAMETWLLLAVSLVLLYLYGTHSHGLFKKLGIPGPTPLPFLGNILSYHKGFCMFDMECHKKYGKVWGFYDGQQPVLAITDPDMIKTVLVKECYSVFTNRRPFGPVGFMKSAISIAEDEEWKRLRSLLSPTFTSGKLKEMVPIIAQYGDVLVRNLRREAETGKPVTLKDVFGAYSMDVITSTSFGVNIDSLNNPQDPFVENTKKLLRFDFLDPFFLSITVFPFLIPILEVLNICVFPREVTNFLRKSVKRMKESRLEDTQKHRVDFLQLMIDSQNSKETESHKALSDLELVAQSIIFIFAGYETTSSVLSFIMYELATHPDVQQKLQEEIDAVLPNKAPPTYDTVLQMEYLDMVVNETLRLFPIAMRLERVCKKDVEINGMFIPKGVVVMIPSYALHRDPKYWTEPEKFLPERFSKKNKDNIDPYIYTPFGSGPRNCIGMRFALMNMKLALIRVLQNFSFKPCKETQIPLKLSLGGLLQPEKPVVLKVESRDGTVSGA
Sequence of Cytochrome P450 2D6 (P10635 whole entry): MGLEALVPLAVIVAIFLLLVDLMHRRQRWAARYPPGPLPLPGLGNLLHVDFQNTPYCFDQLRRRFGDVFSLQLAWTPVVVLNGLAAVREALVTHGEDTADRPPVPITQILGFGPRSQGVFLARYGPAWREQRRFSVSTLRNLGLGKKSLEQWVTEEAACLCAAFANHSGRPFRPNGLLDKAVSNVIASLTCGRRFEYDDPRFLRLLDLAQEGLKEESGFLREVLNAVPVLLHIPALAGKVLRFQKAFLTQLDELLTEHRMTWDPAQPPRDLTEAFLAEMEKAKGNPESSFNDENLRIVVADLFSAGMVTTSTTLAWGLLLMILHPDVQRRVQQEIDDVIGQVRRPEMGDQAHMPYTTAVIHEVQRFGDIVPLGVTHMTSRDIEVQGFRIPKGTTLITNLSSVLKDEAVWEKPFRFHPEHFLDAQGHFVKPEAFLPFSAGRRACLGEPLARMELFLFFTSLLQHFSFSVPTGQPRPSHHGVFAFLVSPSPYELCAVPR
Sequence of CYP3A4 (P08684 whole entry): as the sequence (P08684 whole entry) above
Sequence of P2Y purinoceptor 12 (Q9H244 whole entry): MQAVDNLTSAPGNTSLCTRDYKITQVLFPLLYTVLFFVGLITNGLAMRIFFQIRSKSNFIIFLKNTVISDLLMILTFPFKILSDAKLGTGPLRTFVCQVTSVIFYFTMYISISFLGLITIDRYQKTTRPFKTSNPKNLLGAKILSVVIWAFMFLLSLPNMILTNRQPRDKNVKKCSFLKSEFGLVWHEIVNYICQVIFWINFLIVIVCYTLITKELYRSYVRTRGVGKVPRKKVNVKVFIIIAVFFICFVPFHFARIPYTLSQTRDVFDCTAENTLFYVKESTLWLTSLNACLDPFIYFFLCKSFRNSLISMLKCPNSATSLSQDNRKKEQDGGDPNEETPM

TDI (Cytochrome P450 3A4 [1])	IC50 (Blood)	IC50 [2]	IC50 (Cytochrome P450 2D6)	IC50 (Cytochrome P450 2C9)	IC50 [3]	SMILES	other results
–	3.42 µM	0.059 µM	–	–	0.205 µM	COc1ccc(-c2ccc(Cn3c(CC(C)(C)C(=O)O)c(S(=O)(=O)C(C)(C)C)c4cc(OCc5ccccn5)ccc43)cc2)cn1	–
–	0.577 µM	0.0013 µM	> 10 µM	10 µM	0.0065 µM	Cc1ccc(-c2ccc(Cn3c(CC(C)(C)C(=O)O)c(SC(C)(C)C)c4cc(OCc5ccccn5)ccc43)cc2)cn1	inhibition at 10 µM (CYP3A4): 64%
–	0.37 µM	0.0034 µM	2.6 µM	15.5 µM	0.009 µM	CC(C)(C)Sc1c(CC(C)(C)C(=O)O)n(Cc2ccc(-c3cccnc3)cc2)c2ccc(OCc3ccccn3)cc12	Vd [4]: 0.38 L/kg; IC50 (Cytochrome P450 3A4 [5]): 4.7 µM; clearance [6]: 7 mL/min/kg; bioavailability [7]: 8%; half-life [8]: 7.6 h; AUC [9]: 1880 ng·h/mL; Cmax [10]: 920 ng/mL
0.014 min⁻¹	–	–	–	–	0.0048 µM	Cc1cnc(-c2ccc(Cn3c(CC(C)(C)C(=O)O)c(SC(C)(C)C)c4cc(OCc5ccccn5)ccc43)cc2)s1	–
–	0.934 µM	0.0012 µM	–	–	0.0055 µM	COc1ccc(-c2cccc(Cn3c(CC(C)(C)C(=O)O)c(SC(C)(C)C)c4cc(OCc5ccccn5)ccc43)c2)cn1	IC50 [12]: 0.42 µM

Further lines, the compound ahead of its results:

SMILES	TDI (Cytochrome P450 3A4 [1])	IC50 (Blood)	IC50 [2]	IC50 (Cytochrome P450 2D6)	IC50 (Cytochrome P450 2C9)	IC50 [3]	other results
CC(C)(C)Sc1c(CC(C)(C)C(=O)O)n(Cc2ccc(Cl)cc2)c2ccc(OCc3ccc4ccccc4n3)cc12 [QUIFLAPON]	0.009 min⁻¹	0.54 µM	0.0005 µM	11 µM	0.5 µM	–	–
CC(C)(Cc1c(CC2CCC2)c2cc(OCc3ccccn3)ccc2n1Cc1ccc(-c2nccs2)cc1)C(=O)O	–	0.391 µM	0.0011 µM	–	–	0.0066 µM	–
CC(C)(C)Sc1c(CC(C)(C)C(=O)O)n(Cc2ccc(-c3cncnc3)cc2)c2ccc(OCc3ccccn3)cc12	–	1.04 µM	0.0033 µM	–	–	0.0077 µM	–
CCCCC/C=C\C\C=C/C=C/C=C/[C@@H](SC[C@H](N)C(=O)O)[C@@H](O)CCCC(=O)O [LEUKOTRIEN E4]	–	–	–	–	–	–	EC50 (P2Y purinoceptor 12): 0.0013 µM
CC(C)(C)Sc1c(CC(C)(C)C(=O)O)n(Cc2ccc(-c3nccs3)cc2)c2ccc(OCc3ccccn3)cc12	0.033 min⁻¹	0.273 µM	0.001 µM	4 µM	9.1 µM	0.0048 µM	half-life [11]: 6.3 h; Vd [4]: 0.71 L/kg; IC50 (Cytochrome P450 3A4 [5]): 1.4 µM; clearance [6]: 8.6 mL/min/kg; bioavailability [7]: 50%; AUC [9]: 9540 ng·h/mL; Cmax [10]: 4300 ng/mL
Cc1csc(-c2ccc(Cn3c(CC(C)(C)C(=O)O)c(SC(C)(C)C)c4cc(OCc5ccccn5)ccc43)cc2)n1	0.006 min⁻¹	–	–	–	–	0.0073 µM	–
CC(C)(C)CCc1c(CC(C)(C)C(=O)O)n(Cc2ccc(-c3nccs3)cc2)c2ccc(OCc3ccccn3)cc12	–	4.86 µM	0.0053 µM	–	–	0.229 µM	–
